Reference: ChEMBL document CHEMBL4190359, “Synthesis and Investigation of S-Substituted 2-Mercaptobenzoimidazoles as Inhibitors of Hedgehog Signaling” (ACS Med Chem Lett, 2017)
Activity calls are given as the source filed them. The rule behind the calls is not given here.

Experiments:
[1] = (§1) Inhibition of Hedgehog signaling pathway in mouse C3H10T1/2 cells assessed as reduction in purmorphamine-induced increase in alkaline phosphatase level using CDP-star as substrate pretreated for 1 hr followed by purmorphamine addition measured after 5 days by luminescence assay; type: cell-based
How it was run: (§2)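 Osteogenesis assay in multipotent C3H/10T1/2 mesenchymal progenitor cells; differentiation to osteoblasts driven by SMO agonist purmorphamine; read-out is induced alkaline phosphatase expression; IC50 derived from reduction of this signal.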

[2] = Cytotoxicity against mouse C3H10T1/2 cells assessed as cell viability by CellTiter-Glo assay; type: cell-based, C3H 10T1/2; set-up: concentration or dose not given beside the values; details: read-out: Activity
[3] = Inhibition of Hedgehog signaling in mouse Shh Light2 cells assessed as reduction in purmorphamine-induced Gli mediated transcriptional activity pretreated for 1 hr followed by purmorphamine addition measured after 48 hrs by luciferase reporter gene assay; type: cell-based
[4] = Cytotoxicity against mouse Shh Light2 cells assessed as cell viability by CellTiter Glo assay; type: cell-based, Shh Light II; set-up: concentration or dose not given beside the values; details: read-out: Activity
[5] = biological target: T1, Alkaline phosphatase, tissue-nonspecific isozyme (Homo sapiens) (UniProt P05186); assay: Inhibition of recombinant human C-terminal His6-tagged alkaline phosphate activity (Leu18 to Ser502 residues) using CDP-star as substrate pretreated for 30 mins followed by substrate addition measured after 60 mins by luminescence assay
T1 sequence (whole entry): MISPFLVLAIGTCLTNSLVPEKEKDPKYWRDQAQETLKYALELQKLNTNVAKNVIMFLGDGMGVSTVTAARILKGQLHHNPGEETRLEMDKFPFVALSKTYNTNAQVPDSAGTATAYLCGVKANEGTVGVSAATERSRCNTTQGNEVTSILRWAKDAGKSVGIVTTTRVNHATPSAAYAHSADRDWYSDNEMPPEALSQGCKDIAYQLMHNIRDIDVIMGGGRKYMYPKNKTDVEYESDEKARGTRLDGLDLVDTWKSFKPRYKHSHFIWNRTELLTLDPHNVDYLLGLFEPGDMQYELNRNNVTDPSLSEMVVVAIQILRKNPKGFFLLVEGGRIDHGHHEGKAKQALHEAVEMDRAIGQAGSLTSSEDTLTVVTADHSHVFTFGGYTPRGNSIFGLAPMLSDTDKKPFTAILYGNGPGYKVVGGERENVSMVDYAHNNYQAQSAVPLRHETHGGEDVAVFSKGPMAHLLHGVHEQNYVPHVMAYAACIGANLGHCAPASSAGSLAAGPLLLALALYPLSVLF

Mus musculus = species on record: Mus musculus; assay: as §1; type: cell-based; how it was run: as §2
Shh Light II = assay: Cytotoxicity against mouse Shh Light2 cells by CellTiter Glo assay; type: cell-based
C3H 10T1/2 = assay: Cytotoxicity against mouse C3H10T1/2 cells by CellTiter-Glo assay; type: cell-based
Homo sapiens = species on record: Homo sapiens; assay: Inhibition of Hedgehog signaling pathway (unknown origin); details: concentration not given here
[6] = Mus musculus, C3H 10T1/2, read-out: IC50
[7] = Mus musculus, Shh Light2, read-out: IC50

| SMILES | IC50 [1] | IC50 [3] | inhibition [5] | IC50 [1, 6] [µM] | IC50 [3, 7] [µM] | inhibition (Homo sapiens) [%] | viability [2] [%] | viability [4] [%] | inhibition (Mus musculus) | IC50 (Shh Light II) [µM] | IC50 (C3H 10T1/2) [µM] |
| --- | --- | --- | --- | --- | --- | --- | --- | --- | --- | --- | --- |
| Cc1cccc(SCCSc2nc3ccccc3[nH]2)c1 |  |  | inactive | 3.06 | 3.48 |  | > 80 | > 80 |  |  |  |
| CC(C)c1ccccc1OCCSc1nc2ccccc2[nH]1 |  |  | inactive | > 10 |  |  | > 80 |  |  |  |  |
| Cc1ccc2nc(NCCOc3c(C)cccc3C)sc2c1 |  |  | inactive | > 10 |  |  | > 80 |  |  |  |  |
| Cc1ccc(OCCCSc2nc3ccccc3[nH]2)cc1 |  |  | inactive | 6.29 |  |  | > 80 |  |  |  |  |
| COc1ccc(SCCSc2nc3ccccc3[nH]2)cc1 |  |  | inactive | 5.63 | 3.55 |  | > 80 | > 80 |  |  |  |
| Cc1cccc(C)c1OCCCSc1nc2ccccc2[nH]1 |  |  | inactive | 5.6 | 4.12 |  | > 80 | > 80 |  |  |  |
| Clc1ccc(SCCCSc2nc3ccccc3[nH]2)cc1 |  |  | inactive | 2.85 | > 10 |  | > 80 | > 80 |  |  |  |
| Clc1cc(Cl)c(SCCSc2nc3ccccc3[nH]2)cc1Cl |  |  | inactive | 5.71 |  |  | > 80 |  |  |  |  |
| Cc1ccc(C)c(OCCSc2nc3ccccc3[nH]2)c1C |  |  | inactive | 2.9 |  |  | > 80 |  |  |  |  |
| c1ccc(-c2ccc(OCCSc3nc4ccccc4[nH]3)cc2)cc1 | Not Active |  | inactive |  |  |  | > 80 |  |  |  |  |
| CCOC(=O)CCCn1c(SCCOc2c(F)cccc2F)nc2ccccc21 |  |  |  |  |  | 12 |  |  |  |  |  |
| Cc1ccc2nc(NCCOc3ccccc3)sc2c1 | Not Active |  | inactive |  |  |  | > 80 |  |  |  |  |
| CS(=O)(=O)c1ccc(C(=O)Nc2ccc(Cl)c(-c3ccccn3)c2)c(Cl)c1 [VISMODEGIB] |  |  | inactive | 0.14 | 0.98 |  | > 80 | > 80 |  |  |  |

Further lines, with some results ahead:

| IC50 [1] | IC50 [3] | inhibition [5] | IC50 [1, 6] [µM] | IC50 [3, 7] [µM] | inhibition (Homo sapiens) [%] | SMILES | viability [2] [%] | viability [4] [%] | inhibition (Mus musculus) | IC50 (Shh Light II) [µM] | IC50 (C3H 10T1/2) [µM] |
| --- | --- | --- | --- | --- | --- | --- | --- | --- | --- | --- | --- |
| Not Active | Not Active | inactive |  |  |  | COC(=O)c1cccc(OCCSc2nc3ccccc3[nH]2)c1 | > 80 | > 80 |  |  |  |
|  |  | inactive | 1.76 | 3.16 |  | Cc1cccc(C)c1OCCSc1nc2ccccc2[nH]1 | > 80 | > 80 | Dose-dependent effect |  |  |
|  |  | inactive | 4.49 | 7.29 |  | c1ccc2cc(OCCSc3nc4ccccc4[nH]3)ccc2c1 | > 80 | > 80 |  |  |  |
|  |  | inactive | 2.22 | 8.92 |  | c1ccc(OCCSc2nc3ccccc3[nH]2)cc1 | > 80 | > 80 |  |  |  |
|  |  | inactive | 6.41 |  |  | Cc1ccc(C)c(OCCSc2nc3ccccc3[nH]2)c1 | > 80 |  |  |  |  |
|  |  | inactive | 4.26 | 6.93 |  | Cc1ccccc1OCCSc1nc2ccccc2[nH]1 | > 80 | > 80 |  |  |  |
|  |  | inactive | 2.23 | 8.12 |  | Oc1ccc(OCCSc2nc3ccccc3[nH]2)cc1 |  |  |  | 7.7 | 7.12 |
| Not Active |  | inactive |  |  |  | Cc1ccc(OCCSc2nc3ccccc3[nH]2)c([N+](=O)[O-])c1 | > 80 |  |  |  |  |
|  |  | inactive | 2.57 | 7.89 |  | Cc1cc(OCCSc2nc3ccccc3[nH]2)ccc1Cl | > 80 | > 80 |  |  |  |
| Not Active |  | inactive |  |  |  | Cc1cccc(OCCCSc2nc3ccccc3[nH]2)c1 | > 80 |  |  |  |  |
|  |  | inactive | 2.08 | 5.11 |  | Cc1cccc(OCCSc2nc3ccccc3[nH]2)c1 | > 80 | > 80 |  |  |  |
|  |  | inactive | 9.17 |  |  | CC(C)c1cccc(OCCSc2nc3ccccc3[nH]2)c1 | > 80 |  |  |  |  |
|  |  | inactive | 2.32 |  |  | Fc1ccccc1OCCSc1nc2ccccc2[nH]1 | > 80 |  |  |  |  |
|  |  | inactive | 4.47 | 6.49 |  | O=[N+]([O-])c1cccc(OCCSc2nc3ccccc3[nH]2)c1 | > 80 | > 80 |  |  |  |
|  |  | inactive | 2.61 |  |  | COc1ccccc1OCCSc1nc2ccccc2[nH]1 | > 80 |  |  |  |  |
